Source: ChEMBL document CHEMBL4152190, “Microwave-assisted one-pot synthesis of new phenanthrene fused-tetrahydrodibenzo-acridinones as potential cytotoxic and apoptosis inducing agents” (Eur J Med Chem, 2018)
The source made the active and inactive calls. The rule behind the calls is not given here.

Columns and labels:
PC-3 = assay: Cytotoxicity against human PC3 cells after 48 hrs by MTT assay; assay type: functional, cell-based; conditions: PC-3, 48 h
Outline: (§1)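 ATCC lines grown in DMEM or RPMI with 10% FBS and antibiotic-antimycotic, 37 °C, 5% CO2. Seeded at 3×10^4 cells/well, 24 h before dosing with vehicle (DMSO) controls. […] Cisplatin as reference.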

SK-OV-3 [1] = assay: Cytotoxicity against human SKOV3 cells after 48 hrs by MTT assay; assay type: functional, cell-based; conditions: SK-OV-3, 48 h; outline: as §1
HeLa = assay: Cytotoxicity against human HeLa cells after 48 hrs by MTT assay; assay type: functional, cell-based; outline: as §1
HEK-293T = assay: Cytotoxicity against human HEK293T cells after 48 hrs by MTT assay; assay type: cell-based; outline: as §1
HT-1080 = assay: Cytotoxicity against human HT1080 cells after 48 hrs by MTT assay; assay type: functional, cell-based; conditions: HT-1080, 48 h; outline: as §1
SK-OV-3 [2] = assay: Induction of apoptosis in human SKOV3 cells assessed as increase in pyknotic nuclei at 0.1 to 0.5 uM after 24 hrs by […] staining-based fluorescence microscopic analysis; assay type: functional, cell-based
Outline: (§2)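 SKOV-3 cells on coverslips (5×10^5/well), adhered 24 h, then exposed 24 h. Fixed in 4% formaldehyde 10 min at 4 °C, stained with […] (5 µg/mL) 30 min at room temperature, and nuclear morphology scored by fluorescence microscopy (ex 350/em 460 nm, 20×).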

SK-OV-3 [3] = assay: Cell cycle arrest in human SKOV3 cells assessed as accumulation of cells at S phase at 0.2 uM after 24 hrs by propidium iodide staining-based flow cytometric analysis (reference value: 5%); assay type: functional
Outline: (§3)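 SKOV-3 cells (1×10^6/well) exposed 24 h, trypsinised, washed in PBS, fixed in 70% ethanol 30 min at 4 °C, stained 15 min in the dark at room temperature with PBS containing propidium iodide, Triton X and DNase-free RNase A. DNA content read by flow cytometry (15,000 events per methods; legend cites 10,000 cells). G0/G1, S and G2/M percentages taken from instrument software.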

SK-OV-3 [4] = assay: Induction of apoptosis in human SKOV3 cells assessed as nuclear fragmentation at 0.1 to 0.5 uM after 24 hrs by […] staining-based fluorescence microscopic analysis; assay type: functional, cell-based; outline: as §2
SK-OV-3 [5] = assay: Induction of apoptosis in human SKOV3 cells assessed as increase in caspase3 activity at 0.1 uM using Ac-DEVDpNA as substrate pretreated for 24 hrs followed by substrate addition and measured for 2 hrs by colorimetric analysis relative to control; assay type: functional
Outline: (§4)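 SKOV-3 cells (2×10^5/well) exposed 24 h, trypsinised, lysed 20 min, and lysate cleared at 15000 rpm for 10 min at 4 °C. Supernatant incubated with reaction buffer and Ac-DEVD-pNA 2 h at 37 °C, then read at 405 nm. Activity expressed as fold of untreated control (set to 1).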

SK-OV-3 [6] = assay: Inhibition of spheroid growth in human SKOV3 cells at 0.5 uM after 72 hrs by phase contrast microscopic analysis; assay type: functional, cell-based
Outline: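 SKOV-3 cells (5000/well) in ultra-low-attachment round-bottom wells, grown 2 days to form spheroids, then exposed for 72 h. Spheroid growth and surface area assessed by phase contrast microscopy.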

SK-OV-3 [7] = assay: Cell cycle arrest in human SKOV3 cells assessed as accumulation of cells at S phase at 0.5 uM after 24 hrs by propidium iodide staining-based flow cytometric analysis (reference value: 5%); assay type: functional; outline: as §3
Homo sapiens [8] = organism: Homo sapiens; assay: Inhibition of F-actin polymerization in human SKOV3 cells assessed as induction of stress fibers disruption around nucleus at 0.1 to 0.5 uM after 24 hrs by rhodamine-phalloidin/[…] staining-based confocal fluorescence microscopic analysis; assay type: cell-based
Outline: (§5)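 SKOV-3 cells (1×10^6/well) on coverslips, grown 24 h, then exposed 24 h. Washed, fixed in 4% paraformaldehyde in PBS, stained with rhodamine-phalloidin (F-actin) and […] (nuclei), mounted in anti-fade medium, and imaged by confocal microscopy at 20×.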

SK-OV-3 [9] = assay: Induction of oxidative stress in human SKOV3 cells assessed as ROS generation by measuring fluorescence intensity at 0.1 to 0.5 uM after 24 hrs by carboxy-H2DCFDA dye-based flow cytometric analysis relative to untreated control; assay type: functional
Outline: (§6)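 SKOV-3 cells (2×10^5/well) exposed 24 h, trypsinised, and loaded with 10 µM carboxy-H2DCFDA in PBS 15 min at room temperature in the dark. After washing, green DCF fluorescence was read by flow cytometry and expressed as % of control (100%).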

SK-OV-3 [10] = assay: Cell cycle arrest in human SKOV3 cells assessed as accumulation of cells at G2/M phase at 0.5 uM after 24 hrs by propidium iodide staining-based flow cytometric analysis (reference value: 14.7%); assay type: functional; outline: as §3
SK-OV-3 [11] = assay: Induction of apoptosis in human SKOV3 cells assessed as increase in caspase3 activity at 0.2 uM using Ac-DEVDpNA as substrate pretreated for 24 hrs followed by substrate addition and measured for 2 hrs by colorimetric analysis relative to control; assay type: functional; outline: as §4
SK-OV-3 [12] = assay: Induction of oxidative stress in human SKOV3 cells assessed as ROS generation by measuring fluorescence intensity at 0.2 uM after 24 hrs by carboxy-H2DCFDA dye-based flow cytometric analysis (reference value: 100%); assay type: functional; outline: as §6
SK-OV-3 [13] = assay: Induction of apoptosis in human SKOV3 cells assessed as increase in caspase3 activity at 0.5 uM using Ac-DEVDpNA as substrate pretreated for 24 hrs followed by substrate addition and measured for 2 hrs by colorimetric analysis relative to control; assay type: functional; outline: as §4
SK-OV-3 [14] = assay: Cell cycle arrest in human SKOV3 cells assessed as accumulation of cells at S phase at 0.1 uM after 24 hrs by propidium iodide staining-based flow cytometric analysis (reference value: 5%); assay type: functional; outline: as §3
SK-OV-3 [15] = assay: Cell cycle arrest in human SKOV3 cells assessed as decrease in cells at G0/G1 phase at 0.1 to 0.5 uM after 24 hrs by propidium iodide staining-based flow cytometric analysis; assay type: functional; outline: as §3
[16] = Selectivity index, ratio of IC50 for cytotoxicity against human HEK293T cells to IC50 for cytotoxicity against human SKOV3 cells after 48 hrs by MTT assay; assay type: toxicity, cell-based; conditions: HEK293T cells versus SKOV3 cells, read-out: Ratio IC50
SK-OV-3 [17] = assay: Cell cycle arrest in human SKOV3 cells assessed as accumulation of cells at G2/M phase at 0.2 uM after 24 hrs by propidium iodide staining-based flow cytometric analysis (reference value: 14.7%); assay type: functional; outline: as §3
SK-OV-3 [18] = assay: Cell cycle arrest in human SKOV3 cells assessed as accumulation of cells at G2/M phase at 0.1 uM after 24 hrs by propidium iodide staining-based flow cytometric analysis (reference value: 14.7%); assay type: functional; outline: as §3
SK-OV-3 [19] = assay: Induction of apoptosis in human SKOV3 cells assessed as disruption of mitochondrial membrane potential at 0.1 to 0.5 uM after 24 hrs by JC-1 dye-based fluorescence microscopic analysis; assay type: functional, cell-based
Outline: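 SKOV-3 cells at 5×10^5 cells/mL, adhered overnight, exposed 24 h with DMSO-treated controls. Stained with JC-1 (5 µg/mL in PBS) 30 min at room temperature, washed, and imaged in red (J-aggregate) and green (monomer) channels by fluorescence microscopy at 20×.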

SK-OV-3 [20] = assay: Induction of apoptosis in human SKOV3 cells assessed as increase in horse shoe shaped nuclei at 0.1 to 0.5 uM after 24 hrs by […] staining-based fluorescence microscopic analysis; assay type: functional, cell-based; outline: as §2
SK-OV-3 [21] = assay: Induction of oxidative stress in human SKOV3 cells assessed as ROS generation by measuring fluorescence intensity at 0.5 uM after 24 hrs by carboxy-H2DCFDA dye-based flow cytometric analysis (reference value: 100%); assay type: functional; outline: as §6
SK-OV-3 [22] = assay: Induction of apoptosis in human SKOV3 cells assessed as chromatin condensation at 0.1 to 0.5 uM after 24 hrs by […] staining-based fluorescence microscopic analysis; assay type: functional, cell-based; outline: as §2
SK-OV-3 [23] = assay: Induction of oxidative stress in human SKOV3 cells assessed as ROS generation by measuring fluorescence intensity at 0.1 uM after 24 hrs by carboxy-H2DCFDA dye-based flow cytometric analysis (reference value: 100%); assay type: functional; outline: as §6
Homo sapiens [24] = organism: Homo sapiens; assay: Inhibition of F-actin polymerization in human SKOV3 cells assessed as decrease in F-actin extensions at 0.1 to 0.5 uM after 24 hrs by rhodamine-phalloidin/[…] staining-based confocal fluorescence microscopic analysis; assay type: cell-based; outline: as §5

COc1cc2c3c(c4cc(OC)c(OC)cc4c2cc1OC)C(c1ccc(C(F)(F)F)cc1)C1=C(CC(C)(C)CC1=O)N3 (stereo not drawn) gave an IC50 (PC-3) of 31.4 µM, an IC50 (SK-OV-3 [1]) of 18.6 µM and an IC50 (HeLa) of over 50 µM. The IC50 (HEK-293T) was 35.7 µM and the IC50 (HT-1080) was 15.6 µM.
In the case of COc1cc2c3c(c4cc(OC)c(OC)cc4c2cc1OC)C(c1ccc(C)cc1)C1=C(CCCC1=O)N3 (stereo not drawn), the IC50 (PC-3) is reported as 7.17 µM, the IC50 (SK-OV-3 [1]) is reported as 1.62 µM and the IC50 (HeLa) is reported as 4.79 µM. For the same compound, the IC50 (HEK-293T) was 38.9 µM and the IC50 (HT-1080) was 5.63 µM.
Work on COc1cc2c3c(c4cc(OC)c(OC)cc4c2cc1OC)C(c1cccs1)C1=C(CC(C)(C)CC1=O)N3 (stereo not drawn) yielded an IC50 (PC-3) of 7.1 µM, an IC50 (SK-OV-3 [1]) of 1.6 µM and an IC50 (HeLa) of 2.28 µM. For the same compound, the IC50 (HEK-293T) was 18.9 µM and the IC50 (HT-1080) was 5.87 µM.
With COc1cc2c3c(c4cc(OC)c(OC)cc4c2cc1OC)C(c1cccc(C(F)(F)F)c1)C1=C(CCCC1=O)N3 (stereo not drawn) the Activity (SK-OV-3 [2]) was “Active”, the IC50 (PC-3) was 11.8 µM and the Activity (SK-OV-3 [3]) was 19.3%. For the same compound, the IC50 (SK-OV-3 [1]) was 0.24 µM, the Activity (SK-OV-3 [4]) was “Active” and the “fold change (FC)” value (SK-OV-3 [5]) was 1.58. For the same compound, the inhibition (SK-OV-3 [6]) was “Active”, the Activity (SK-OV-3 [7]) was 14.1% and the inhibition (Homo sapiens [8]) was “Active”. The IC50 (HeLa) was 4.38 µM, the “fold change (FC)” value (SK-OV-3 [9]) was 2 and the Activity (SK-OV-3 [10]) was 37.9%. For the same compound, the “fold change (FC)” value (SK-OV-3 [11]) was 2.45, the Activity (SK-OV-3 [12]) was 150.3% and the “fold change (FC)” value (SK-OV-3 [13]) was 3.78. The Activity (SK-OV-3 [14]) was 2.3%, the Activity (SK-OV-3 [15]) was “Active” and the selectivity ratio at 48 h [16] was 77. The Activity (SK-OV-3 [17]) was 33.5%, the Activity (SK-OV-3 [18]) was 22.6% and the Activity (SK-OV-3 [19]) was “Active”. The IC50 (HEK-293T) was 18.5 µM, the Activity (SK-OV-3 [20]) was “Active” and the Activity (SK-OV-3 [21]) was 204.76%. The IC50 (HT-1080) was 3.89 µM, the Activity (SK-OV-3 [22]) was “Active” and the Activity (SK-OV-3 [23]) was 128.5%. For the same compound, the inhibition (Homo sapiens [24]) was “Active”.
For COc1cc2c3c(c4cc(OC)c(OC)cc4c2cc1OC)C(c1sccc1C)C1=C(CC(C)(C)CC1=O)N3 (stereo not drawn), the IC50 (PC-3) was 21.6 µM, the IC50 (SK-OV-3 [1]) was 2.89 µM and the IC50 (HeLa) was 3.7 µM. The IC50 (HEK-293T) was 33.5 µM and the IC50 (HT-1080) was 8.85 µM.
COc1cc2c3c(c4cc(OC)c(OC)cc4c2cc1OC)C(c1ccc2c(c1)OCO2)C1=C(CC(C)(C)CC1=O)N3 (stereo not drawn) gave an IC50 (PC-3) of 7.7 µM, an IC50 (SK-OV-3 [1]) of 4.66 µM and an IC50 (HeLa) of 1.35 µM. It also gave an IC50 (HEK-293T) of 24.6 µM and an IC50 (HT-1080) of 4.32 µM.
COc1cc(C2C3=C(CC(C)(C)CC3=O)Nc3c2c2cc(OC)c(OC)cc2c2cc(OC)c(OC)cc32)ccc1O (stereo not drawn) gave an IC50 (PC-3) of 23.8 µM, an IC50 (SK-OV-3 [1]) of 13.6 µM and an IC50 (HeLa) of 11.7 µM. For the same compound, the IC50 (HEK-293T) was over 50 µM and the IC50 (HT-1080) was 9.83 µM.
For COc1cc2c3c(c4cc(OC)c(OC)cc4c2cc1OC)C(c1ccc(C(C)C)cc1)C1=C(CCCC1=O)N3 (stereo not drawn), the IC50 (PC-3) was 5.67 µM, the IC50 (SK-OV-3 [1]) was 4.81 µM and the IC50 (HeLa) was 13.6 µM. It also gave an IC50 (HEK-293T) of 41.5 µM and an IC50 (HT-1080) of 11.7 µM.
Work on COc1cc2c3c(c4cc(OC)c(OC)cc4c2cc1OC)C(c1ccc(Br)cc1)C1=C(CC(C)(C)CC1=O)N3 (stereo not drawn) yielded an IC50 (PC-3) of 12.4 µM, an IC50 (SK-OV-3 [1]) of 15.5 µM and an IC50 (HeLa) of 31.6 µM. It also gave an IC50 (HEK-293T) of 36.3 µM and an IC50 (HT-1080) of 11.6 µM.
